According to the RNAGym collection of RNA variant scans (doi:10.1126/science.aae0568):
Fewer inactive variants are shown than the library holds.

B1: tRNA (parent)
chain: GUUCCGUUGGCGUAAUGGUAACGCGUCUCCCUCCUAAGGAGAAGACUGCGGGUUCGAGUCCCGUACGGAACG

Variants of: B1
Test: yeast fitness relative to wild type (ratio to wild type); higher = fitter; tRNA-Arg(CCU), competitive growth, 37 C, YPD
In short: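 For this measurement, the tRNA-Arg(CCU) gene was varied by chemical synthesis at a 3% per-site mutation rate across 69 sites, and each variant was placed at the native genomic locus in Saccharomyces cerevisiae. The pooled strains went through a 24-hour competition in YPD at 37°C in six parallel replicates, with amplicons from start and end populations read by 100-nucleotide paired-end sequencing. Darwinian fitness relative to wild type followed from the change in each genotype's frequency. Genotypes needed ≥ 100 starting reads, and estimates < 0.5 were set to 0.5.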

| Variant | yeast fitness |
| --- | --- |
| C5U C29G C30G A65C | ≤ 0.5 |
| C5U G12A C49U | 0.612 |
| C5U G38A | 1.03 |
| C5U G10C A21U C22U C24U U32C C46U C61G | ≤ 0.5 |
| C5U C31G G68C | 0.645 |
| C5U C34U A42U | 0.529 |
| C5U C29G C49U A69U | ≤ 0.5 |
| C5U G9A C34U C46G C49U | 0.513 |
| C5U G17C C46A | 0.556 |
| C5U G10A U54C A57G | ≤ 0.5 |
| C5U G6A C31G G50C U54C | ≤ 0.5 |
| C5U G10C A15G C29G A40C A43U U47A C60A | ≤ 0.5 |
| C5U C27A G41C A57U | ≤ 0.5 |
| C5U C34A G50C | ≤ 0.5 |
| C5U C60A | 0.585 |
| C5U C60G | 0.627 |
| C5U G39A A69C | 0.647 |
| C5U C29A A65C | ≤ 0.5 |
| C5U G25A A37U A40C C61A | ≤ 0.5 |
| C5U G12A G52C A70U | ≤ 0.5 |
| C5U C34G A45U U53G A57G | 0.672 |
| C5U G10C A14G C46G C62U | 0.593 |
| C5U G10C C34A A57U G67C | ≤ 0.5 |
| C5U C34A C49A U59G | ≤ 0.5 |

| Variant | yeast fitness |
| --- | --- |
| C5U C27U C61G | ≤ 0.5 |
| C5U G9A A21G U53A | ≤ 0.5 |
| C5U C49U G67C | 0.608 |
| C5U G9A G51C G52C | ≤ 0.5 |
| C5U C27U A37C C60A | 0.546 |
| C5U C22U C62U | 0.66 |
| C5U G17C C30G U59A | ≤ 0.5 |
| C5U C27U A37G A40C U47A | ≤ 0.5 |
| C5U C30A A42U | 0.59 |
| C5U G41A C46A U47C | 0.568 |
| C5U G12A C22U C33U | ≤ 0.5 |
| C5U C27G A69C | ≤ 0.5 |
| C5U C24U U32C | 0.72 |
| C5U C61G | 0.771 |
| C5U C61U | 0.971 |
| C5U G10A G68C | ≤ 0.5 |
| C5U C22U C33U | 0.561 |
| C5U C31U A57C G58A A69G | ≤ 0.5 |
| C5U G9A A43C | 0.653 |
| C5U C27U G48A G67C | ≤ 0.5 |
| C5U C46G C62U | 0.697 |
| C5U C27U A37C | ≤ 0.5 |
| C5U C27U U28G C33G A36G | ≤ 0.5 |
| C5U C27U G56A | 0.704 |

| Variant | yeast fitness |
| --- | --- |
| C5U C22U A37U G68U | ≤ 0.5 |
| C5U G10A A36G G44C | ≤ 0.5 |
| C5U C24U C29A | 0.574 |
| C5U C22U G23C A36G G67A | ≤ 0.5 |
| C5U G17C C30A A57C | ≤ 0.5 |
| C5U C49U A65U | 0.644 |
| C5U C49U A65C | 0.745 |
| C5U C30G C61U | ≤ 0.5 |
| C5U C24U A42C | 0.746 |
| C5U C33U A65G C66A | ≤ 0.5 |
| C5U C27G U28G | ≤ 0.5 |
| C5U G17A A36U U47A | ≤ 0.5 |
| C5U G39A A57C | 0.656 |
| C5U C33G C55U | ≤ 0.5 |
| C5U C24A G41A A69C | ≤ 0.5 |
| C5U C33U C49G A65C | ≤ 0.5 |
| C5U C30U A40U | 0.567 |
| C5U C29A A57U A69C | ≤ 0.5 |
| C5U C33A A36C A37C A43G A69U | ≤ 0.5 |
| C5U C30U C49G | 0.62 |
| C5U G17C G52A | 0.61 |
| C5U C30U A45U | 0.701 |
| C5U C33A C55U | ≤ 0.5 |
| C5U G17A C49G C60A | ≤ 0.5 |

| Variant | yeast fitness |
| --- | --- |
| C5U C46G C62U C66G | 0.538 |
| C5U C33G G38A C60A | 0.542 |
| C5U G10A A69G | ≤ 0.5 |
| C5U C24A C33U A70U | ≤ 0.5 |
| C5U C24U A42C A57U G63C | ≤ 0.5 |
| C5U G25A A70C | 0.796 |
| C5U C33A G39C G51C C62U A69C | 0.543 |
| C5U C22U C33U C61G | ≤ 0.5 |
| C5U C29U C31U U54G A65U G67A | ≤ 0.5 |
| C5U G6C U19C G25C U28G C62A | 0.747 |
| C5U G25A A69C | 0.728 |
| C5U C24U A42C A57U | 0.534 |
| C5U C34A U64G | ≤ 0.5 |
| C5U C30U U47A G67C | 0.542 |
| C5U G25A G51C G56C A69U | ≤ 0.5 |
| C5U G12A A40U A45G C60A | ≤ 0.5 |
| C5U C34A A36G G63A | ≤ 0.5 |
| C5U G6A U35C A36U G38A C46A U54C | ≤ 0.5 |
| C5U C27A A42U G48A C49G C60A | 0.592 |
| C5U C66G G68C | 0.541 |
| C5U G9A U13A A36C G50C | ≤ 0.5 |
| C5U G10C G39C G51A | ≤ 0.5 |
| C5U C24G C31G C61G | ≤ 0.5 |
| C5U C30U A40U A70C | ≤ 0.5 |

| Variant | yeast fitness |
| --- | --- |
| C5U C22G U26G A42C G51A | 0.537 |
| C5U C46U A57G A70C | ≤ 0.5 |
| C5U C29U A43G G48C C55A | ≤ 0.5 |
| C5U C22U A45G | 0.666 |
| C5U G25C C27G | ≤ 0.5 |
| C5U C55U G67C | ≤ 0.5 |
| C5U G23A C31U A65G | ≤ 0.5 |
| C5U C34A G39C G52A G58A | ≤ 0.5 |
| C5U C34A A36G | ≤ 0.5 |
| C5U C55G | 0.676 |
| C5U G18C | 0.721 |
| C5U C24G A37U G56A A65C | ≤ 0.5 |
| C5U C24U A36G G41C | ≤ 0.5 |
| C5U C55A A57C | ≤ 0.5 |
| C5U C30A G39A C66G | ≤ 0.5 |
| C5U G10C C30U | ≤ 0.5 |
| C5U C31U G41A | 0.831 |
| C5U C55A C62A | ≤ 0.5 |
| C5U G23C A69C | ≤ 0.5 |
| C5U G17C A43C C49G | ≤ 0.5 |
| C5U C24A A65U | 0.733 |
| C5U C22U U53C U59G C61G C62U | ≤ 0.5 |
| C5U C34A C55G | ≤ 0.5 |
| C5U C31G C66U | 0.736 |

| Variant | yeast fitness |
| --- | --- |
| C5U G23A C27G C31G G50C G58C | 0.557 |
| C5U C55U G56C C62U | 0.932 |
| C5U C29G C34G | 0.542 |
| C5U C33G C34G C46U | ≤ 0.5 |
| C5U G6A G44C G63A | ≤ 0.5 |
| C5U C31U G39A A57C | 0.574 |
| C5U C33G C49A | ≤ 0.5 |
| C5U G18C C61U | 0.565 |
| C5U G17A C55A G67A A70G | ≤ 0.5 |
| C5U C31U G68C | 0.653 |
| C5U G10A A21G | 0.59 |
| C5U C29G A37C C49U C66A | 0.627 |
| C5U C30U A37G | 0.64 |
| C5U G9C C11G C24A U26G G68A A69C | ≤ 0.5 |
| C5U G25C A42U C62G | ≤ 0.5 |
| C5U G17C C30G C55G | ≤ 0.5 |
| C5U G18C A45U | ≤ 0.5 |
| C5U C46A C66U | 0.663 |
| C5U G6U C11U A15G G48C | ≤ 0.5 |
| C5U C34U A69U | 0.59 |
| C5U G23A C46G C49G | ≤ 0.5 |
| C5U C49U C66U | 0.887 |
| C5U C24G U32G A36G C60A A65U | 0.535 |
| C5U C33G C34U G38C U47A | ≤ 0.5 |

| Variant | yeast fitness |
| --- | --- |
| C5U G17A C29U G52C C55G | ≤ 0.5 |
| C5U G10C C27G U28C G39C C46G | 0.606 |
| C5U G12C U28A | 0.545 |
| C5U G10C C30A A36U A42C U64A C66G A69U | ≤ 0.5 |
| C5U C33U G39A | 0.649 |
| C5U G10A A20C G41A C46G G48A U54C C55U A70C | 0.647 |
| C5U G12A U47G C49U G68C | ≤ 0.5 |
| C5U C33G C49A A70C | ≤ 0.5 |
| C5U C30G A36U G51A G52A U64G | ≤ 0.5 |
| C5U C29U A43U | 0.89 |
| C5U G9A U26C G67U | ≤ 0.5 |
| C5U C31G C33G C34U G68A | 0.671 |
| C5U C34G A65C | 0.525 |
| C5U C29U A45U | 0.924 |
| C5U G10C C33U C46G | ≤ 0.5 |
| C5U C31U C46U G51A | 0.69 |
| C5U C27G C55G A69U | ≤ 0.5 |
| C5U G10A C46A | ≤ 0.5 |
| C5U C30G G51C G56U | ≤ 0.5 |
| C5U C31U C61A | 0.552 |
| C5U G18C C22U G50A G52C | ≤ 0.5 |
| C5U G10C A21U C22U U32C C46U | ≤ 0.5 |
| C5U G9C U64A | 0.577 |
